Experiment [1] deals with 5-hydroxytryptamine receptor 1B (Rattus norvegicus, UniProt P28564). Put plainly: Binding affinity towards 5-hydroxytryptamine 1B receptor was measured using [3H]5-HT as radioligand. The method, boiled down:
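Rat frontal cortex and striatum membranes (0.8 mg protein/mL), 2 nM [3H]-5-OH-tryptamine, 1 μM spiperone, 50 nM mesulergine; 25 °C, 30 min; 50 mM Tris-HCl pH 7.4, 4 mM CaCl2, 10 μM pargyline. Nonspecific binding with 10 μM propranolol. Expressed as log IC50 ± SEM.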

The target in experiment [2] is 5-hydroxytryptamine receptor 2A (Bos taurus, UniProt Q75Z89). Put plainly: Binding affinity against 5-hydroxytryptamine 2A receptor was measured using [3H]ketanserin as radioligand. Summed up: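 Bovine frontal cortex membranes (0.6 mg protein/mL) with 0.8 nM [3H]ketanserin and 100 nM WB4101, 37 °C for 30 min, in 50 mM Tris-HCl pH 7.4 plus 5 mM MgCl2, 10 mM NaCl, 0.5 mM EDTA, 10 μM pargyline. 10 μM spiperone defined nonspecific binding. Reported as log IC50 ± SEM.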
Sequence of 5-hydroxytryptamine receptor 2A (Q75Z89 whole entry): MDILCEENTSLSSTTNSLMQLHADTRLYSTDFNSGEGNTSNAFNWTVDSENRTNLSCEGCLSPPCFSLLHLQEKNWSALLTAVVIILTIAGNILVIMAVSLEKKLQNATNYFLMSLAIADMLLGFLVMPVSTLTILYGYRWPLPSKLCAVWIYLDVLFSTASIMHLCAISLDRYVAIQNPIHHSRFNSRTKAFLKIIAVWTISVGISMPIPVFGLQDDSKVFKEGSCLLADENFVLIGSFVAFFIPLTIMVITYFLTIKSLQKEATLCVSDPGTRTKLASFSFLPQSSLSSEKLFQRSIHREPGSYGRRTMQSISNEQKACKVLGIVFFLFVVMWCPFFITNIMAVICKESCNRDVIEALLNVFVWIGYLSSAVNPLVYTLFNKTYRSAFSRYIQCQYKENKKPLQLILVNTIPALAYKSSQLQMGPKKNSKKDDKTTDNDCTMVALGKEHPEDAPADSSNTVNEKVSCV

Experiment [3] addresses Serotonin 3 (5-HT3) receptor. Put plainly: Binding affinity against 5-hydroxytryptamine 3 receptor was measured using [3H]granisetron as radioligand. The format is protein-complex assay.
The subject of experiment [4] is NG108-15. Briefly: In Vitro 5-HT3 agonist activity on the [14C]guanidinium accumulation in NG 108-15 cells. The format is functional, cell-based. The note with it: Murinae. Summed up: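 NG 108-15 cells grown 2 days, washed, then incubated 10 min at 37 °C in HEPES buffer pH 7.4 with 10 mM guanidinium chloride, 200–250 nCi [14C]guanidinium, 10 μM substance P and drug. After ice-cold choline wash, cells dissolved in NaOH and radioactivity counted. EC50 from triplicates per concentration; mean ± SEM of three determinations.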

In experiment [5] the test system is Rattus norvegicus. Put plainly: In Vivo 5-HT3 agonist activity in the Von Bezold-Jarisch reflex decrease in heart rate in rats at 120 (ug/kg) dose. The format is functional. Summed up:
(§1)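 Fasted male Crl:CD(SD)BR rats (280–320 g) under urethane (1.25 g/kg ip); heart rate from cannulated carotid artery. Compound in saline given iv via jugular cannula. Read-out is fall in heart rate as percent of pre-treatment baseline.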

Experiment [6] deals with Rattus norvegicus. Briefly: In Vivo 5-HT3 antagonist activity in the Von Bezold-Jarisch reflex in rats after intravenous dose of 120 (ug/kg). The format is functional. The method, boiled down:
(§2)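 Urethane-anesthetized (1.25 g/kg ip) fasted male Crl:CD(SD)BR rats; heart rate from carotid cannula. Compound in saline iv via jugular vein, usually 5 min before 5-HT bolus (30 μg/kg iv).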

Experiment [7] addresses 5-hydroxytryptamine receptor 1D (Sus scrofa, UniProt P79400). Put plainly: Binding affinity against 5-hydroxytryptamine 1D receptor was measured using [3H]5-HT as radioligand. Summed up:
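Pig frontal cortex and striatum membranes (0.8 mg protein/mL), 2 nM [3H]-5-OH-tryptamine with 1 μM spiperone and 50 nM mesulergine, 25 °C, 30 min, 50 mM Tris-HCl pH 7.4, 4 mM CaCl2, 10 μM pargyline. Nonspecific binding with 10 μM 5-HT. Expressed as log IC50 ± SEM.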

The test system of experiment [8] is Rattus norvegicus. Briefly: In Vivo 5-HT3 antagonist activity in the Von Bezold-Jarisch reflex in rats and percent inhibition of bradycardia induced by 5-HT was reported. The format is functional. The note with it: read-out: ID50 (the source's name). The method, boiled down:
as §2

Experiment [9] has as its target 5-hydroxytryptamine receptor 1A (Bos taurus). Briefly: Binding affinity against 5-hydroxytryptamine 1A receptor was measured using [3H]8-OH-DPAT as radioligand.
For experiment [10], the target named is 5-hydroxytryptamine receptor 2C (Sus scrofa). Briefly: Binding affinity against 5-Hydroxytryptamine 2C Receptor was measured using [3H]N-methyl-mesulergine as radioligand.
For experiment [11], the system named is Rattus norvegicus. Put plainly: In Vivo 5-HT3 agonist activity in the Von Bezold-Jarisch reflex decrease in heart rate in rats at 60 (ug/kg) dose. The format is functional. Summed up: as §1
The subject of experiment [12] is Rattus norvegicus. Briefly: In Vivo 5-HT3 antagonist activity in the Von Bezold-Jarisch reflex in rats after intravenous dose of 60 (ug/kg). The format is functional. The method, boiled down:
as §2

Experiment [13] concerns Rattus norvegicus. Briefly: In Vivo 5-HT3 antagonist activity in the Von Bezold-Jarisch reflex in rats at intravenous dose of 60 (ug/kg). The format is functional. The method, boiled down: as §2

SMILES strings stand for the structures.

The IC50 is the concentration at which inhibition is half-maximal. A high value points to weaker potency. Usually EC50 stands for the midpoint of the concentration-response curve. Read a low EC50 as greater potency. Broadly, the Inhibition is the percentage by which the read-out fell short of the control. Read a high Inhibition as strong suppression.

Sequence of 5-hydroxytryptamine receptor 1B (P28564 whole entry): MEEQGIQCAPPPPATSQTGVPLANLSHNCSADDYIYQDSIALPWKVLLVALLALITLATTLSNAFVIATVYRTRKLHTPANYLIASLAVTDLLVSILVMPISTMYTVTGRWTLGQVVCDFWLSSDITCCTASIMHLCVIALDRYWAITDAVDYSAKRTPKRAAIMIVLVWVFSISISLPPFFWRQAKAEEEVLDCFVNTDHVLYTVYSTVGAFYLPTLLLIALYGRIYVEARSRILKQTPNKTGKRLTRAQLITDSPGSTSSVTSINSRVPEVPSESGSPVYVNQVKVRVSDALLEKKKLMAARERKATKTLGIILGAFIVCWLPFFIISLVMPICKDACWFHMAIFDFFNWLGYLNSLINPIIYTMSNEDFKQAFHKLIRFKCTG
Sequence of 5-hydroxytryptamine receptor 1D (P79400 whole entry): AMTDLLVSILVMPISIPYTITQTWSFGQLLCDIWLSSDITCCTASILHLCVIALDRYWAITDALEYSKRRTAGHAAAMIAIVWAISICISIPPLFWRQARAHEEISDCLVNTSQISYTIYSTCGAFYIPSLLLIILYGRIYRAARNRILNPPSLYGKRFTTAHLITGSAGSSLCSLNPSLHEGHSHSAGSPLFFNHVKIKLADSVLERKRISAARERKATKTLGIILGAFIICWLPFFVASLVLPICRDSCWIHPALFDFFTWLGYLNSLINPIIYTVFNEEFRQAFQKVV

As for `c1ccc(CN2CCN(c3nc4cccnc4n4cccc34)CC2)cc1`, the IC50 in experiment [1] is 13.2 µM; in experiment [2], 15.1 µM. In addition, the “-Log IC50” value in experiment [3] was 12.09. For the same compound, it took 0.032 µM to reach a half-maximal effect in experiment [4] (EC50). For the same compound, the Inhibition in experiment [5] is recorded as 59%; in experiment [6] it was 40%.
For `COc1ccc2c(c1)nc(N1CCN(Cc3ccc(F)cc3)CC1)c1cccn12`, the IC50 in experiment [1] is 69.2 µM; in [2] it was greater than 100 µM; in experiment [7] it was greater than 100 µM. In addition, the “-Log IC50” value in experiment [3] worked out at 8.18. The concentration giving a half-maximal response (EC50) in [4] is 0.104 µM. The ED50 in [8] turned out to be 0.0754 mg/kg. Also, the Inhibition in experiment [5] was determined as 0%.
In experiment [4], `NCCc1c[nH]c2ccc(O)cc12` [SEROTONIN] returned an EC50 of 0.293 µM.
As to `Fc1ccc(CN2CCN(c3nc4cc(Cl)ccc4n4cccc34)CC2)cc1`, the IC50 is greater than 100 µM in experiment [1]; greater than 100 µM in experiment [2]; greater than 100 µM in experiment [7]; 40.7 µM in experiment [9]; greater than 100 µM in [10]. Also, the “-Log IC50” value in experiment [3] is listed as 7.71.
Regarding `Cc1ccc2c(c1)nc(N1CCN(Cc3ccc(F)cc3)CC1)c1cccn12`, the 50% inhibitory concentration (IC50) in experiment [1] was 10 µM; in experiment [2], greater than 100 µM; in [7], greater than 100 µM; in experiment [9], 12.9 µM; in experiment [10], greater than 100 µM. Besides, the “-Log IC50” value in experiment [3] is reported as 7.87.
With `c1ccc(CN2CCN(c3ccc4nc(N5CCN(Cc6ccccc6)CC5)c5cccn5c4n3)CC2)cc1`, the IC50 in experiment [1], in experiment [2], in [7], in experiment [9] and in experiment [10] was greater than 100 µM throughout. In addition, the “-Log IC50” value in experiment [3] is listed as 7.06.
For the compound `Clc1ccc2c(c1)nc(N1CCN(Cc3ccccc3)CC1)c1cccn12`, the IC50 in experiment [1] is 19.1 µM; in experiment [2], greater than 100 µM; in experiment [7], greater than 100 µM. Besides, in experiment [3], the “-Log IC50” value was 9.54. The compound also yielded an EC50 in experiment [4] of 0.052 µM. In experiment [8], the ED50 was found to be 0.0312 mg/kg. In addition, the Inhibition in experiment [5] is reported as 0%.
With `Clc1ccc2c(c1)nc(N1CCN(Cc3ccc4c(c3)OCO4)CC1)c1cccn12`, the 50% inhibitory concentration (IC50) in experiment [1] was 14.5 µM; in experiment [2] it was greater than 100 µM; in [7], 46.8 µM; in experiment [9], 9.55 µM; in experiment [10], greater than 100 µM. Further, the “-Log IC50” value in [3] is recorded as 10.09.
In the case of `CN1CCN(c2nc3cccnc3n3cccc23)CC1`, the half-maximal inhibitory concentration (IC50) in [1] is 0.245 µM; in experiment [2], 7.94 µM; in [7] it was 0.955 µM; in [9] it was 0.0977 µM; in experiment [10], 0.275 µM. The “-Log IC50” value in experiment [3] is 9.01.
As to `c1ccc(CN2CCN(c3nc4ccccc4n4cccc34)CC2)cc1`, the IC50 in experiment [1] was 12.9 µM; in [2] it was 10.5 µM; in experiment [7], 24 µM. In [3], the “-Log IC50” value came to 9.45. Also, the EC50 in experiment [4] is 0.018 µM. Besides, the Inhibition is given as 54% in experiment [11] and 80% in experiment [12].
With `Clc1ccc2nc(N3CCN(Cc4ccccc4)CC3)c3cccn3c2c1`, the IC50 is greater than 100 µM in [1]; greater than 100 µM in experiment [2]; greater than 100 µM in experiment [7]; 89.1 µM in experiment [9]; 44.7 µM in experiment [10]. The “-Log IC50” value in [3] came out at 7.69.
With `Cc1ccnc2c1nc(N1CCN(Cc3ccccc3)CC1)c1cccn12`, the IC50 is 43.7 µM in experiment [1]; 51.3 µM in [2]; greater than 100 µM in experiment [7]; 50.1 µM in experiment [9]; 57.5 µM in experiment [10]. Besides, the “-Log IC50” value in experiment [3] was 5.52.
Take `c1ccc(COc2ccc3nc(N4CCN(Cc5ccccc5)CC4)c4cccn4c3n2)cc1`: the IC50 in [1] was greater than 100 µM; in experiment [2], greater than 100 µM; in [7], greater than 100 µM; in [9], 55 µM; in experiment [10], greater than 100 µM. In addition, the “-Log IC50” value in experiment [3] came out at 4.43.
In the case of `c1ccc(CN2CCN(c3nc4ccsc4n4cccc34)CC2)cc1`, the “-Log IC50” value in [3] was found to be 8.85. Also, the EC50 in experiment [4] was determined as 0.011 µM. The Inhibition came out at 40% in experiment [5] and 42% in experiment [13].
As to `C=CCN1CCN(c2nc3cccnc3n3cccc23)CC1`, the IC50 in experiment [1] is 0.204 µM; in [2] it was 25.1 µM; in experiment [7], 0.955 µM; in [9], 0.117 µM; in experiment [10] it was 0.372 µM. Besides, the “-Log IC50” value in experiment [3] is on record as 11.4.

These data come from ChEMBL document CHEMBL1130056, “Novel and selective partial agonists of 5-HT3 receptors. 2. Synthesis and biological evaluation of piperazinopyridopyrrolopyrazines, piperazinopyrroloquinoxalines, and piperazinopyridopyrroloquinoxalines” (J Med Chem, 1997).
